The source of these data is ChEMBL document CHEMBL1154160, “Synthesis, antiviral activity, and stability of nucleoside analogs containing tricyclic bases” (Eur J Med Chem, 2009).

Series [1] can be described thus: (§1) Cytotoxicity against african green monkey Vero cells. It counts as cell-based. The following applies: chlorocebus sabaeus, Vero cells.
Series [2] can be described thus: (§2) Cytotoxicity against human PBMC cells. The series is classed as cell-based. The settings on record: PBMC cells.
In series [3] the test system is Human immunodeficiency virus. Put plainly: Antiviral activity against HIV in human PBM cells. The following applies: Human immunodeficiency virus 1, PBMC.
The next series relates to Hepatitis C virus. The series can be described thus: Antiviral activity against HCV in human Huh7 cells by RNA replicon assay. It counts as functional, organism-based, Hepacivirus hominis. The settings on record: Huh-7. On the technique in general: A replicon is a self-replicating genome or part of one, used to study replication in cells.
A short description of series [4]: (§3) Cytotoxicity against human CEM cells. The series is classed as cell-based, CCRF-CEM. The settings on record: CEM (CCRF-CEM) cells.
A short description of series [5]: Stability in water assessed as half life. The series is classed as physicochemical. The settings on record: buffer. Summed up: (§4)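 Analogs were diluted from a freshly made stock into water and into methanol, with one half held at room temperature and the other at 4°C. Samples were injected at intervals: every 15 min for 2 hr, then hourly, daily and weekly. LC-MS/MS used a C18 column at 30°C with a formate pH 3 (or water)/methanol gradient, ESI-positive SRM. Released guanine-analog was quantified against 10–1000 nM standard curves.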

For a further series, the system named is Vero. Described as §1. It counts as cell-based. The settings on record: chlorocebus sabaeus, vero.
In a further series the test system is PBMC. The description is as §2. It counts as cell-based. The settings on record: pbmc.
The nature of series [6]: Stability in methanol assessed as 3'-azido-3'-deoxyguanosine levels after 72 hrs. The series is classed as physicochemical. In a few lines:
as §4

For a further series, the system named is CCRF-CEM. Described as §3. It counts as cell-based. The following applies: ccrf-cem.
Another series relates to Human alphaherpesvirus 1. The series can be described thus: Antiviral activity against HSV1 F in african green monkey Vero cells by plaque reduction assay. The series is classed as functional, organism-based. The following applies: Human alphaherpesvirus 1, strain F. (Plaque reduction counts the foci of infection that form in a cell layer.)

The structures appear in SMILES notation.

On to `CCc1cn2c(=O)c3ncn([C@@H]4O[C@H](CO)[C@@H](O)[C@@]4(C)O)c3nc2[nH]1`, for which the cytotoxic concentration (CC50) in series [1], in series [2] and in series [4] was above 100 µM in each case. Also, the EC50 in series [3] was above 100 µM; in the series on Hepatitis C virus, above 10 µM. In addition, the figures for the EC90 (in series [3]; in the series with Hepatitis C virus) were above 100 µM and above 10 µM, respectively.
`C[C@@]1(O)[C@H](O)[C@@H](CO)O[C@H]1n1cnc2c(=O)[nH]c(N)nc21` [2'-B-METHYL-GUANOSINE]: the CC50 in series [1], in series [2] and in series [4] was above 100 µM in each case. Also, the half-maximal effective concentration (EC50) was above 100 µM in [3] and 2.3 µM with Hepatitis C virus. The EC90 in series [3] is above 100 µM; in the series with Hepatitis C virus, 7.8 µM.
As for `CCN(CC)c1ccc(-c2cn3c(=O)c4ncn([C@H]5C[C@H](N=[N+]=[N-])[C@@H](CO)O5)c4nc3[nH]2)cc1`, the t1/2 in series [5] was 25 min. Moreover, the CC50 was 72.8 µM in the series on Vero, above 100 µM in the series on PBMC and 14.1 µM with CCRF-CEM. For the same compound, the EC50 was 0.04 µM in series [3] and above 10 µM in the series on Hepatitis C virus. The values for the 90% effect concentration (EC90) (in series [3]; in the series on Hepatitis C virus) were 0.34 µM and above 10 µM, respectively. In addition, in series [6], the Activity is 1%.
In the series on Human alphaherpesvirus 1, `COc1ccc(-c2cn3c(O)c4ncn(COCCO)c4nc3n2)cc1` returned a half-maximal effective concentration (EC50) of 12.2 µM and a concentration for an effect of 90% (EC90) of 23.7 µM.
For `O=c1c2ncn([C@H]3CO[C@@H](CO)O3)c2nc2[nH]c(-c3ccc(F)cc3F)cn12`, the CC50 with Vero, in the series on PBMC and in the series with CCRF-CEM was above 100 µM in each case. Besides, the concentration for a half-maximal effect (EC50) is 14.7 µM in series [3] and above 10 µM in the series with Hepatitis C virus. The concentration for an effect of 90% (EC90) was 51.8 µM in series [3] and above 10 µM in the series with Hepatitis C virus.
With `[N-]=[N+]=Nc1ccc(-c2cn3c(=O)c4ncn([C@H]5CO[C@@H](CO)O5)c4nc3[nH]2)cc1`, the CC50 with Vero, in the series with PBMC and in the series with CCRF-CEM was above 100 µM in each case. The EC50 in [3] is 2.6 µM; in the series on Hepatitis C virus it was above 10 µM. Moreover, the concentration for an effect of 90% (EC90) in series [3] was 11.4 µM; with Hepatitis C virus it was above 10 µM.
Take `COc1ccccc1-c1cn2c(=O)c3ncn([C@H]4CO[C@@H](CO)O4)c3nc2[nH]1`: the CC50 in the series with Vero, with PBMC and with CCRF-CEM was above 100 µM in each case. Moreover, the EC50 in series [3] is 8.5 µM; in the series with Hepatitis C virus, above 10 µM. For the same compound, the 90% effect concentration (EC90) in series [3] is 26.8 µM; in the series on Hepatitis C virus it was above 10 µM.

Usually CC50 stands for the concentration at which the toxic effect on the cells reaches its halfway point. What is called EC50 is the midpoint of the concentration-response curve. As usually defined, the EC90 is the concentration at which the effect reaches the 90% level.
